NR2E3 ag-1: NR2E3 (human) agonism; inhibition of corepressor binding, % at 4.78 µM; 320,000 tested, 0.12% active; Q9Y5X4; GST-NR2E3/biotin-RetCOR TR-FRET, 1536-well;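 active = percent inhibition above the cutoff of mean plus 3 SD of all tested compounds, set per screening campaign, cut at about 20% in these data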;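 also: 0% = DMSO wells and 100% = biotin wells as full block of FRET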
Target sequence (Q9Y5X4 whole entry, looked up): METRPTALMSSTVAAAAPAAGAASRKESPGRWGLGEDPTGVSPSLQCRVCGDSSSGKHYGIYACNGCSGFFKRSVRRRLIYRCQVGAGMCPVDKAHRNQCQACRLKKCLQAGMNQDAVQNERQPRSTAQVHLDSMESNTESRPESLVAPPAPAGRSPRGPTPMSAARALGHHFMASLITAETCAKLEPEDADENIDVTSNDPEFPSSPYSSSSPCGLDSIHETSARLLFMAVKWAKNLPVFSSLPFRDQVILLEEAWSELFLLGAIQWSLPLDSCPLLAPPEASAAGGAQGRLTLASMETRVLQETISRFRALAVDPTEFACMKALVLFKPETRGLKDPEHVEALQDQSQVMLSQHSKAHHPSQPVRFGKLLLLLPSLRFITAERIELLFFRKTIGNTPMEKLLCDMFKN
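Test system – NR2E3–RetCOR corepressor complex · Quantity – NR2E3 fusion 1.35 nM · Buffer or medium – Tris pH 7.5 · Incubation – Compound–protein incubation for 5 h at 4 °C · Technique – TR-FRET, Eu(K)-anti-GST donor, streptavidin-D2 acceptor, ex 340, em 617/671 nm · Evaluation – percent inhibition of 671/617 nm emission ratio versus biotin and DMSO controls · Plate – 1536-well format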
NR2E3 ag-2: agonists of human NR2E3 nuclear receptor; Q9Y5X4; CHO-S Gal4-NCOR/VP16-NR2E3 two-hybrid, luciferase; inhibition of corepressor binding, % at 3.98 µM; 360,000 tested, 0.35% active; AID 602229;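 active = inhibition above the mean of all tested compounds plus 3 SD, cut at about 70% in these data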;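 also: 0% = DMSO with NR2E3 transfected cells and 100% = cells lacking NR2E3 construct; higher means lower luciferase signal from less NR2E3 corepressor binding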
NadD block: blocks S. aureus nicotinate mononucleotide adenylyltransferase. purified NadD enzyme, colorimetric absorbance read-out. inhibition, % at 20 µM. 360,000 tested, 0.78% active; in the data active = inhibition above about 26%
bovine MsrA act: activates bovine MsrA enzyme | activation, % at 10.6 µM | purified bovine MsrA, absorbance read-out | 360,000 tested, 0.3% active; in the data active = activation above about 7.5%;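 also: 0% = vehicle and 100% = reference activator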
MsrA inhibitor: inhibits bovine methionine sulfoxide reductase A; purified bovine MsrA, absorbance read-out; inhibition, % at 15.5 µM; 360,000 tested, 0.75% active; AID 651718; in the data active = inhibition above about 4.5%;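 also: 0% = vehicle wells with enzyme and 100% = reference inhibitor wells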
GalR3 antag: antagonists of human GalR3. O60755. HEK293 GalR3-CNG cAMP membrane potential fluorescence; galR3 body fused to GalR1 C-terminus. inhibition, % at 3 µM. 360,000 tested, 0.44% active. AID 651719;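 active = inhibition above the screen-wide average plus 3 SD, cut at about 13% in these data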;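 also: forskolin and galanin both at EC90 stimulate the cells; cAMP rise reported by CNG channel membrane potential dye signal; 0% = forskolin plus galanin with DMSO and 100% = forskolin alone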
Target sequence (O60755 1-299 limits assumed): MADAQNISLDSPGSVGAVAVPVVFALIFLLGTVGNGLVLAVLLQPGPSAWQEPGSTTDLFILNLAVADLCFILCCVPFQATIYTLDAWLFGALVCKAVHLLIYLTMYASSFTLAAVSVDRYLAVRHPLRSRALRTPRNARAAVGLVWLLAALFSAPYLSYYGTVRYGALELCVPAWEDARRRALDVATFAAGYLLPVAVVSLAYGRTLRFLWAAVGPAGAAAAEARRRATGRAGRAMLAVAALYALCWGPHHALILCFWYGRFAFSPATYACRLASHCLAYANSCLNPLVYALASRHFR
GalR3 conf: confirmation of human galanin receptor 3 antagonists; AID 652245; 1,600 tested, 59% active; HEK293 GalR3 CNG cAMP biosensor, membrane potential fluorescence; galR3 fused to GalR1 carboxy tail; challenged with forskolin and galanin at EC90; inhibition, % at 3 µM; shares compounds with GalR3 antag;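 active = inhibition above the primary screen's cutoff, the mean inhibition of all screened compounds plus 3 SD, cut at about 13% in these data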;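 also: 0% = forskolin plus galanin and 100% = forskolin alone with DMSO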
HEK-CNG parental: acts as nonspecific agonist in parental HEK-CNG cells | HEK293-CNG parental cells, cAMP membrane potential fluorescence; normalised: DMSO wells 0%, forskolin wells 100% | shares compounds with GalR3 antag | activation, % at 3 µM | 1,600 tested, 10% active; in the data active = activation above about 1.3%
Active calls of the source: *; · = not tested or not shown; ! = not active in a repeat. In the library only some 2.5% were active in any assay of this set; here they are far more common.

SMILES	NR2E3 ag-1	NR2E3 ag-2	NadD block	bovine MsrA act	MsrA inhibitor	GalR3 antag	GalR3 conf	HEK-CNG parental
COc1cccc(C2C(C(=O)c3ccco3)=C(O)C(=O)N2CCN(C)C)c1OC (stereo not given)	-3.5	13.3	-0.8	-8.1	1.3	-3.1	·	·
CCOC(=O)CNC(=O)CNC(=O)c1ccc(OCC(C)C)cc1	-1.5	-9.4	0.8	2.3	-0.2	86.0*	5.7	0.0
COc1cc(/C=N\n2nnnc2N)ccc1OCc1ccc(F)cc1	2.8	-10.0	-5.6	-6.1	1.5	20.7*	24.9*	0.6
O=c1[nH]c(NCCCO)nc2c1C1(CCCC1)Cc1ccccc1-2	0.5	-24.5	-3.8	-3.0	1.3	-4.5	·	·
CC1(C)CC2CC(C)(CN2S(=O)(=O)c2ccc(C(=O)Nc3ccc(S(=O)(=O)N4CCOCC4)cc3)cc2)C1 (stereo not given)	2.0	2.7	21.2	-2.4	-0.3	87.4*	118.0*	-2.5
CC1CCCCN1CCCn1c(=S)[nH]c2ccccc2c1=O (stereo not given)	1.6	-16.6	1.0	-1.8	-0.1	1.4	·	·
O=C(CSc1nc2ccccc2s1)NC1CCCc2ccccc21 (stereo not given)	-2.5	-43.2	-3.5	-2.8	0.1	-0.4	·	·
CN(CC(=O)NCC1CCCO1)S(=O)(=O)c1ccc(Br)cc1 (stereo not given)	-0.2	-7.2	-5.9	-1.1	-0.5	0.8	·	·
CCCOc1cccc(C2C(C(=O)c3ccc(C)o3)=C(O)C(=O)N2c2nc(C)c(C(C)=O)s2)c1 (stereo not given)	7.7	-45.5	17.7	-2.7	1.9	27.8*	13.3*	0.4
COc1ccc(N=CC2=C(O)c3ccccc3C2=O)c(OC)c1	0.8	-52.9	7.0	-1.8	0.0	-2.1	·	·
Clc1cccc(CN2CCN(c3ncc(Cc4ccccc4)cn3)CC2)c1Cl	·	·	·	·	-0.6	55.0*	105.6*	-0.5
CC(C)n1cnc2c(N(C)c3cccc(Cl)c3)nc(N(CCO)CCO)nc21	-4.6	-0.8	-1.0	-1.9	1.8	·	10.3	-0.1
COc1ccc(C)cc1NCc1ccc(OC)c(C)c1OC	-0.9	18.7	0.1	-4.5	-0.4	-2.1	·	·
COc1ccc(NC(=O)c2ccc(CNc3c(NC4CCCCC4)c(=O)c3=O)cc2)c(OC)c1	2.5	-33.3	9.8	-2.0	0.4	14.0*!	4.4	0.0
Cc1cc(Cl)ccc1OCC(=O)Nc1ccc2oc(=O)ccc2c1	5.3	-23.6	-9.0	-2.2	-0.2	-5.7	·	·
NC(=O)c1cn(-c2ccccc2)nc1-c1cc2ccccc2oc1=O	-0.6	15.7	0.6	-2.5	4.4	108.4*	94.6*	-0.1
O=c1[nH]c2ccc(Cl)cc2c(O)c1-c1ccccc1	-3.5	-11.8	-3.9	-1.5	0.6	-2.0	·	·
CCOC(=O)/C(C#N)=C1/C=Nc2ccccc2N1	-0.2	-4.5	-2.3	-0.3	2.4	-6.9	·	·
COc1cc(NC(=O)c2cc(Cl)ccc2Cl)ccc1-c1cc2ccccc2oc1=O	-3.5	-10.6	7.8	1.0	1.1	-9.1	·	·
CC(=O)N1CCc2cc(S(=O)(=O)Nc3ccc(C)cc3)ccc21	-1.8	-34.0	-4.3	-2.9	0.2	-11.7	·	·
Cc1ccc(S(=O)(=O)N2CCN(c3ncccn3)CC2)cc1C	3.1	5.7	-3.5	-2.2	-0.4	-5.8	·	·
CN(CCCNC(=O)c1cn(C)c2ccc(S(=O)(=O)N(C)C)cc2c1=O)c1ccccc1	6.0	-17.4	0.4	-1.5	0.3	20.3*	5.7	0.8
Cc1cc(C)n2nc(C(=O)NCc3ccccc3)nc2n1	2.1	-4.2	1.9	2.7	0.9	·	4.6	0.2
CSc1cccc(NC(=O)CNC(=O)c2ccc3c(c2)OCO3)c1	-0.9	-3.0	-2.4	0.4	-0.8	-4.7	·	·
Cn1c(C(C#N)C(=O)Cc2cccc3ccccc23)nc2ccccc21 (stereo not given)	-2.2	24.1	2.8	-11.0	0.8	5.5	·	·
SMILES	NR2E3 ag-1	NR2E3 ag-2	NadD block	bovine MsrA act	MsrA inhibitor	GalR3 antag	GalR3 conf	HEK-CNG parental
CCN(CC)c1ccc(C=Nc2ccccc2)c(O)c1	1.2	-24.7	1.2	-3.3	3.5	-2.4	·	·
COc1ccc2c(CC(=O)Nc3ccccc3OC)coc2c1	-0.6	-15.2	0.8	-2.8	-0.9	-2.6	·	·
CCOc1cc(/C=N/N=C(N)N)ccc1OCc1ccc(Cl)cc1	-1.1	-13.2	8.3	-1.8	-1.0	11.8	·	·
CC(=O)NC(Cc1c[nH]c2ccccc12)C(=O)OCC(=O)Nc1ccc2c(c1)OCO2 (stereo not given)	2.0	-11.0	3.1	-1.6	2.4	15.4*	5.6	0.0
CN1C(=O)C(C)(C)c2cc(S(=O)(=O)N3CCCC(C(=O)Nc4ccc(Cl)cc4)C3)ccc21 (stereo not given)	1.0	16.6	6.9	-0.9	-0.5	17.8*	25.2*	-0.4
COC(=O)Cc1ccc(NC(=S)NCc2ccc(S(N)(=O)=O)cc2)cc1	-2.5	-2.6	-3.1	1.7	-0.3	-8.0	·	·
CC(=O)NN1C(=O)c2ccccc2NC1c1ccccc1F (stereo not given)	0.1	2.0	1.7	-0.5	2.0	-11.2	·	·
CNC(=O)[C@H]1O[C@@H](n2cnc3c(NCc4cccc(I)c4)nc(Cl)nc32)[C@H](O)[C@@H]1O	-0.6	-6.0	-3.3	-1.5	-1.1	51.4*	52.5*	-0.6
O=C(O)CCc1ccc(-c2cccs2)n1CC(=O)Nc1ccccc1C(F)(F)F	-1.3	-14.6	-3.6	-2.2	2.4	15.1*	-3.0	0.9
Cc1csc(SCC(=O)NC2CCCCC2)n1	3.1	-11.1	-5.1	0.3	-1.3	2.4	·	·
Cc1ccc(S(=O)(=O)N2CCOCC2)cc1C(=O)N1CCN(S(=O)(=O)c2cccs2)CC1	1.2	-2.7	-0.5	-2.2	1.1	13.1*	-0.2	0.1
O=C(Nc1ccc(Br)cc1F)c1ccncc1	0.7	-18.1	-1.8	0.2	-1.0	21.8*	14.8*	-0.3
COc1cc(/C=N/N=C(N)N)ccc1OCc1ccc(Cl)cc1	1.3	-117.7	1.1	-5.0	-0.5	92.0*	44.7*	1.8*
O=C(CN1CCN(Cc2ccccc2F)C1=O)NC1CCCC1	-1.6	-17.5	-1.4	-1.0	0.2	12.6*	4.2	0.1
c1ccc(N=C2SCCCS2)cc1	·	-3.4	3.3	-1.6	-0.5	-4.4	·	·
